Source: PubChem BioAssay (several laboratories)
aSyn UTR inh – MLPCN primary screen, SNCA 5' untranslated region. hit rate 0.82% among 300,000. alpha-synuclein 5'UTR reporter, inhibitor activity. inhibition, % (tested at 7.5 µM). AID 1813; in the data active = inhibition above about 60%;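 note: H4 neuroglioblastoma cells stably carrying SNCA 5'UTR luciferase fusion; 0% = DMSO wells and 100% = positive control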
697 NFkB inh – lowers PMA/ionomycin-induced NF-kB signal in 697 B cells | inhibition, % at 4 µM | 697 B-cell NF-kB luciferase reporter, 16 h | hit rate 0.33% among 330,000; in the data active = inhibition above about 35%
IMP-1 inhibitor – blocks Pseudomonas aeruginosa IMP-1 metallo-beta-lactamase | purified IMP-1, nitrocefin hydrolysis, epi-absorbance fluorescence | inhibition, % at 5.6 µM | hit rate 0.45% among 290,000 | AID 1556;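 active = inhibition above the mean plus 3 SD of all compounds in the same screening run, cut at about 4.5% in these data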;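 note: 0% = IMP-1 with DMSO and 100% = DMSO wells lacking enzyme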
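Material – recombinant IMP-1 enzyme, purified · Amount – IMP-1 0.2 nM before substrate addition · Medium – HEPES buffer pH 7.1 with ZnSO4 and Brij 35 · Timing – 25 °C, 15 min preincubation, 25 min reaction · Measured by – plate fluorescence quenching by hydrolysis product, ex 480/em 530 nm · Read-out – percent enzyme inhibition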
Jurkat NFkB inh – inhibitors of the PMA/ionomycin-induced NF-kB reporter in Jurkat cells. PMA/ionomycin-induced NF-kB luciferase reporter, luminescence. inhibition, % at 4 µM. hit rate 0.53% among 330,000. AID 435003; in the data active = inhibition above about 50%
VIM-2 inh – inhibitors of Pseudomonas aeruginosa VIM-2 metallo-beta-lactamase; purified VIM-2, nitrocefin hydrolysis, epi-absorbance fluorescence; inhibition, % at 5.6 µM; hit rate 0.89% among 290,000;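 active = inhibition above the mean of all tested compounds plus 3 SD, cutoff set per screening run, cut at about 7.5% in these data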;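 note: red hydrolysis product quenches plate fluorescence so inhibitors raise well fluorescence; 0% = enzyme with DMSO and 100% = DMSO without enzyme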
Mdm2 MdmX PPI – disrupts the human Mdm2-MdmX interaction; O15151+Q00987; SaOS-2 split-luciferase Mdm2/MdmX complementation, luminescence; inhibition, % at 8 µM; hit rate 3% among 330,000; AID 485346;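 active = inhibition of at least 50% at 8 µM in the primary screen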
Target sequence (O15151 whole entry, looked up): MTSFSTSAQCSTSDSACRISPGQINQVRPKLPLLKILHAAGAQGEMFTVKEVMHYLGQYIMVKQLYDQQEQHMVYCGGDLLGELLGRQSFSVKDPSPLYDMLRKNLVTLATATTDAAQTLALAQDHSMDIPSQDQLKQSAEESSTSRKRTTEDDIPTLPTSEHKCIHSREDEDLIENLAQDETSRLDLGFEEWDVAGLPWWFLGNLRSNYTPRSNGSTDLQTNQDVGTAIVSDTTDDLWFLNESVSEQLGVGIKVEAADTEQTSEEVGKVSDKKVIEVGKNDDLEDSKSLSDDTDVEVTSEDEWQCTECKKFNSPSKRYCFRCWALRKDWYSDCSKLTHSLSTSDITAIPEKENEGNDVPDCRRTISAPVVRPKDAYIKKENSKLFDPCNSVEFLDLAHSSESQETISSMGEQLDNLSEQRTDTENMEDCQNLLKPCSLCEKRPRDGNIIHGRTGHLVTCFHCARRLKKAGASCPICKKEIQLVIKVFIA
Target sequence (Q00987 whole entry, looked up): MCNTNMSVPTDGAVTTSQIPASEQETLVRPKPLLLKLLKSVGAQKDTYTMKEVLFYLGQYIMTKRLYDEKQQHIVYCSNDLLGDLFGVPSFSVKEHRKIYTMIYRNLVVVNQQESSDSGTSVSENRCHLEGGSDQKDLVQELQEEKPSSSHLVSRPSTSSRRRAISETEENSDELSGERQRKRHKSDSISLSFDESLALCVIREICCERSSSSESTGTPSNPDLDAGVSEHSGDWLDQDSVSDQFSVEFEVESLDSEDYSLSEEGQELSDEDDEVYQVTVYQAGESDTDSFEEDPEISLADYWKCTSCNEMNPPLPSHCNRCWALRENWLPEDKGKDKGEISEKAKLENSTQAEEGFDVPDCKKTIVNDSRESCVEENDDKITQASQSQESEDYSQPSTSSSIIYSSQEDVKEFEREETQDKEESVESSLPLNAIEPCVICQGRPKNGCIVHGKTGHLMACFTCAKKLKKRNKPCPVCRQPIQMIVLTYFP
Jurkat NFkB conf – lowers PMA/ionomycin-induced NF-kB signal in Jurkat cells; shares compounds with Jurkat NFkB inh; Jurkat NF-kB luciferase, 16 h; inhibition, % at 4 µM; hit rate 27% among 2,700;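 active = inhibition reaching about 45% at 4 µM in either replicate, limit read from the data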;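 note: plate controls were PMA/ionomycin stimulated DMSO wells for no effect and unstimulated DMSO wells for full effect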
Starred values were filed as active, the others as inactive; / = not tested or not shown. Most compounds without a hit are left out; they make up all but 4.7% or so of the library.

SMILES	aSyn UTR inh	697 NFkB inh	IMP-1 inhibitor	Jurkat NFkB inh	VIM-2 inh	Mdm2 MdmX PPI	Jurkat NFkB conf
COC(=O)c1cccc(Nc2nc(-c3ccncc3)nc3ccccc23)c1	-1.7	27.0	-0.3	-36.6	3.4	34.3	/
O=C(CC(Nc1ccccc1)C(=O)O)c1ccccc1 (stereo unspecified)	-123.6	-145.8	/	-117.3	/	-83.4	/
CCOc1ccccc1C1CC(=O)Nc2cc3c(cc21)OCO3 (stereo unspecified)	66.1*	-0.7	-2.2	63.1*	-3.4	39.5	60.5*
COc1ccc2c(c1)c(CC(=O)Nc1ccc(C(C)=O)cc1)c(C)n2C(=O)c1ccc(Cl)cc1	-42.7	-23.5	-1.0	2.1	-0.6	-2.2	/
CN(C)CCCN(C(=O)c1ccc(S(=O)(=O)N2CCc3ccccc3C2)cc1)c1nc2c(F)cc(F)cc2s1	3.9	0.9	/	-2.6	/	31.3	/
Cc1ccc2nc(-c3ccc(NC(=O)CSc4ccccc4)cc3)[nH]c2c1	-97.7	-118.5	3.3	-152.6	-2.0	-45.4	-117.6
COc1ccc(/C=N/Nc2ncccc2[N+](=O)[O-])c(OC)c1	-121.8	-170.9	-3.3	-156.8	-6.6	-69.8	1.3
CCOc1ccc(NC(=O)CCC(=O)Nc2nnc(CC)s2)cc1	-1.6	14.4	-1.6	-2.7	-1.1	13.4	/
COc1ccc(Cn2c(C3CC3)nc3ccc(NC(=O)c4ccco4)cc3c2=O)cc1	-151.5	-122.6	-3.1	-66.4	-2.0	-96.9	/
O=C(CN1CCCC1)N/N=C/c1ccc(-c2cccc(Cl)c2)o1	-20.5	-2.5	-2.7	5.7	6.2	-1.8	/
COC(=O)c1ccc2nc(NC(=O)C(C)C)sc2c1	-74.2	-128.6	-3.4	-70.3	-2.1	-72.6	/
O=C(N/N=C/c1c[nH]c2ccccc12)C1COc2ccccc2O1 (stereo unspecified)	75.6*	-1.1	-2.1	53.1*	-3.8	31.0	1.4
O=C(COc1ccc2ccccc2c1Br)Nc1ccncc1	-83.7	0.3	-2.1	55.9*	-0.6	-2.0	31.6
CCCC(=O)Nc1nc2ccc(S(=O)(=O)N3CCCCC3)cc2s1	27.2	-49.1	-5.3	52.5*	-1.9	42.6	49.1
Cn1nnc2cc(C(=O)Nc3ccc4ccccc4c3)ccc21	-33.3	-166.4	-3.4	-162.6	-1.6	-133.7	-67.3
CCOC(=O)C1=CCN(Cc2ccccc2)CC1	5.6	-3.1	0.2	-7.2	1.8	0.3	/
CCOc1ccccc1NC(=O)NCc1ccc2c(c1)OCO2	3.7	12.1	-4.2	-5.4	-3.1	-16.8	/
COc1ccc(C2=NOC(Cn3nc(C(=O)NCC4CC4)cc3-c3ccccc3)C2)cc1 (stereo unspecified)	17.4	12.6	/	1.5	/	5.2	/
CC(C)C(=O)Nc1c2c(nn1-c1ccc(F)cc1)CSC2	-7.8	20.6	-1.6	12.3	-0.6	33.6	/
O=C(N/N=C/c1ccccc1C(F)(F)F)c1ccc2nc[nH]c2c1	-46.1	-16.7	0.1	-28.0	-0.9	-25.1	/
Cc1ccc(NC(=O)c2scc3c2CCCC3)cc1	-90.1	-226.3	-2.5	-231.3	-1.7	-208.5	-122.0
CC(NC(=O)c1ccc(CS(C)(=O)=O)cc1)c1ccc(-n2ccnc2)cc1 (stereo unspecified)	-16.4	4.9	-2.5	-12.9	-1.3	-9.9	/
COc1cc(Br)cc(Br)c1OCC(=O)N/N=C/c1c(C)n(C)n(-c2ccccc2)c1=O	/	7.2	1.3	4.8	-4.0	2.8	/
CCN(CC)S(=O)(=O)c1cc(-c2nn(C)c(=O)c3ccccc23)ccc1C	11.6	-9.7	-2.1	1.5	-7.6	31.6	/
S=c1[nH]nc(Cc2ccc(Cl)cc2)n1-c1ccc2c(c1)OCCO2	5.6	8.5	-1.4	-3.4	3.4	16.0	/
SMILES	aSyn UTR inh	697 NFkB inh	IMP-1 inhibitor	Jurkat NFkB inh	VIM-2 inh	Mdm2 MdmX PPI	Jurkat NFkB conf
Cc1cc(Cl)c(S(=O)(=O)NC2CCCCC2)cc1OCC(=O)Nc1nncs1	-4.5	6.7	-3.0	1.9	-0.3	31.2	/
CCOC(=O)c1[nH]c(C)c(C(=O)OCC(=O)NC(C)c2ccc(F)cc2)c1C (stereo unspecified)	/	-69.1	/	60.0*	/	35.5	50.7*
CCOC(=O)c1[nH]c(C)c(C(=O)Nc2ccc(C)cc2C)c1C	-27.8	-62.2	-1.8	52.6*	-3.3	32.5	42.5
COc1ccc(-n2cc(C(=O)Nc3cc([N+](=O)[O-])ccc3OC)c3ccccc3c2=O)cc1	36.9	11.7	-0.6	3.4	-0.5	16.4	/
O=S(=O)(NC1CC1)c1ccc(Cl)cc1F	-1.2	9.8	-3.0	10.0	-1.4	8.8	/
CC(=O)N1c2ccc(S(=O)(=O)N3CCC(C(=O)Nc4cccc(C)n4)CC3)cc2CC1C (stereo unspecified)	-14.0	-7.2	-2.2	53.8*	-4.5	16.1	50.4*
O=C(O)C(=O)/C(=C\c1ccc(Cl)cc1)c1ccc2ccccc2n1	-225.8	-83.7	-0.8	-156.4	-0.7	-33.1	-54.0
O=C(Nc1ccc(S(=O)(=O)N2CCOCC2)cc1)c1ccc(CN2CCc3ccccc3C2)cc1	-14.7	30.5	-0.1	76.6*	-5.2	32.1	74.2*
CC(Oc1ccccc1)C(=O)Nc1cc(Cl)ccc1-n1cncn1 (stereo unspecified)	28.2	10.4	/	1.8	/	18.2	/
COc1ccc(-c2csc(NC(=S)NC(=O)c3cccs3)n2)cc1OC	33.9	26.0	-2.7	13.5	-1.6	40.8	/
CNC(=O)c1[nH]cnc1C(=O)Nc1ccc(Cl)cc1	17.8	0.1	-1.8	11.6	0.3	33.3	/
COc1ccccc1/C=N/NS(=O)(=O)c1ccccc1	9.7	-19.6	0.1	90.7*	-2.5	1.7	9.2
CN(C)CCN(C(=O)c1ccc(S(=O)(=O)N2CCCC2)cc1)c1nc2ccc(Br)cc2s1	-19.8	3.5	-0.1	-22.1	1.7	13.9	/
COc1ccc(CNCc2ccc(OC)c3ccccc23)cc1	16.4	15.4	-2.0	5.2	-2.5	0.5	/
Cc1noc(C)c1COc1ccc(C(=O)NCC(c2c(F)cccc2Cl)N(C)C)cc1 (stereo unspecified)	/	5.1	/	9.3	/	24.4	/
CCc1ccc(NC(=O)C(=S)NC2CCCCC2)cc1	-177.5	-133.2	-1.6	-181.7	-2.4	-127.2	-76.3
Cc1ccc(O)c(NC(=O)c2cc(-c3cccs3)on2)c1	-231.0	-45.0	-1.3	88.2*	-0.1	-65.2	16.6
Cc1cccc(S(=O)(=O)Nc2ccc(-c3nc4ccc(C)cc4s3)cc2)c1	-171.8	-165.0	-1.9	-178.8	-1.5	-206.2	-52.0
CCc1c(C)nc2ncnn2c1NCCc1ccc(OC)cc1	30.9	-15.2	-3.9	78.2*	8.9*	29.6	68.0*
Cc1cccc(C)c1NC(=O)CN1C(=O)S/C(=C\c2cccn2-c2cccc(C(=O)O)c2)C1=O	0.3	5.4	-1.0	9.4	-1.0	17.6	/
CCOc1ccc2c(c1)OC(c1ccc(OC)cc1)(C(F)(F)F)NC2=O (stereo unspecified)	96.1*	-11.8	-1.4	56.6*	-2.5	46.8	39.8
O=C(Nc1cccc2ncccc12)c1ccc2c(c1)OCCO2	-31.1	9.3	-2.3	-12.7	-2.8	4.3	/
